Results published in article PMC8056739 (British Journal of Clinical Pharmacology, 2020).
Several values for one entry are separate records, joined by “and”; a condition that tells them apart may be missing. Equal entries are not always repeated.

Assays:
[1] = Population PK model of peficitinib in RA patients; type: in vivo, human
How it was run: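 RA patients' plasma levels measured by validated LC–MS/MS (LLOQ 0.25 ng/mL) from trough and post-dose samples. BLQ values, samples >48 h after dosing (or <19 h in RAJ1), and outliers (>mean+3×SD of log trough per arm) were excluded. NONMEM, FOCE with interaction, healthy-volunteer model as prior (NWPRI penalty). 2-compartment model, exponential IIV, proportional residual. Stepwise covariate selection, power function centred on mean. 1000 bootstrap runs.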

[2] = Prior population PK model of peficitinib in healthy volunteers; type: in vivo; conditions: human, plasma, oral, 150 mg
How it was run: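 Healthy-volunteer plasma levels from five clinical pharmacology studies, excluding renal/hepatic-impairment subjects. Validated LC–MS/MS (LLOQ 0.25 ng/mL), BLQ values unused. NONMEM, FOCE with interaction. 2-compartment model, five absorption schemes compared, exponential IIV, proportional residual. Covariates tested on CL: age, weight, MDRD eGFR, liver enzymes, bilirubin. Selection stepwise (forward .01, backward .001). Assessed by goodness-of-fit plots and visual predictive check.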

[3] = cited from earlier work
[4] = RA patient model, 1000 bootstrap runs
[5] = RA patient model, √(exp(ω^2)-1) × 100

- ALAG, absorption lag time (estimate) ([1]; RA patient model): 0.132 h
- D, duration of zero-order absorption (estimate) ([1]; RA patient model): 1.37 h
- Ka, first-order absorption rate constant (estimate) ([1]; RA patient model): 5.83 L/h
- Vc, apparent distribution volume of the central compartment (estimate) ([1]; RA patient model): 280 L
- Vp, apparent distribution volume of the peripheral compartment (estimate) ([1]; RA patient model): 122 L
- CL, apparent total systemic clearance (estimate) ([1]; RA patient model, population estimate, oral): 91.7 L/h
- ALAG, bootstrap median [1, 4]: 0.132 h
- D, bootstrap median [1, 4]: 1.36 h
- Ka, bootstrap median [1, 4]: 5.82 L/h
- Q, bootstrap median [1, 4]: 10.2 L/h
- Vc, bootstrap median [1, 4]: 279 L
- Vp, bootstrap median [1, 4]: 122 L
- Covariate eGFR on CL (exponent of power function, estimate) ([1]; RA patient model, eGFR centred at 91.5 mL/min/1.73m^2): 0.213
- Covariate LYM (lymphocyte count) on CL (exponent of power function, estimate) ([1]; RA patient model, lymphocyte count centred at 1550 10^6/L): −0.104
- Interindividual variability of CL [1, 5]: 25.7%
- Interindividual variability of Vc [1, 5]: 39.2%
- clearance ([1]; human, plasma, oral): 1530 mL/min
- Model predicted mean change in CL from population mean CL ([1]; patients with observed maximum eGFR of 188 mL/min/1.73m^2): 16.7%
- Model predicted mean change in CL from population mean CL ([1]; patients with observed maximum lymphocyte count of 4600 10^6/L): −10.7%
- Model predicted mean change in CL from population mean CL ([1]; patients with observed minimum eGFR of 36.4 mL/min/1.73m^2): −17.8%
- Model predicted mean change in CL from population mean CL ([1]; patients with observed minimum lymphocyte count of 500 10^6/L): 12.3%
- clearance [2]: 1390 mL/min
SMILES: NC(=O)c1cnc2[nH]ccc2c1N[C@@H]1[C@@H]2CC3C[C@H]1C[C@@](O)(C3)C2 [peficitinib]
- Exposure in healthy Japanese compared with Caucasian [3]: greater
- Mean exposure in subjects with moderate hepatic impairment [3]: increases
- Mean AUCinf ([3]; healthy subjects, single dose 450 mg): 4660 ng·h/mL
- Tolerability ([3]; healthy subjects, single dose up to 450 mg): tolerability was shown
- Dose proportionality of exposure ([3]; healthy volunteers, single doses 3–300 mg): dose‐proportional exposure
- Increase of AUCinf by food intake ([3]; healthy volunteers): 27% and 36% and 27–36%
- Mean terminal half-life (t1/2) ([3]; healthy volunteers): 2.8 to 12.9 h
- Time to maximum observed concentration (Tmax) ([3]; healthy volunteers): 1.0 to 1.8 h
- Urinary excretion of peficitinib, share of the oral dose ([3]; healthy volunteers): 9–15%
- Exposure in subjects with versus without renal impairment ([3]; single, oral 150 mg dose): comparable
